Measurements taken from ChEMBL document CHEMBL1156899, “Novel 1,3-dihydro-benzimidazol-2-ones and their analogues as potent non-nucleoside HIV-1 reverse transcriptase inhibitors” (Bioorg Med Chem, 2010).

Experiments:
[1] = Selectivity index, ratio of CC50 for human MT4 cells to EC50 for HIV1 3B; format: toxicity, cell-based; details: read-out: Ratio CC50/EC50
[2] = system: Human immunodeficiency virus 1; assay: Antiviral activity against HIV1 3B infected in human MT4 cells assessed inhibition of viral-induced cytopathic effect after 5 days; format: functional, organism-based; details: Human immunodeficiency virus 1, 3B, MT4, 120 h
Procedure, shortened: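 MT-4 cells infected with HIV-1 IIIB at about 100 times the CCID50 per mL of suspension, then mixed 1:1 with serial compound dilutions and incubated at 37 °C for five days. Viable cell number was then determined.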

[3] = target: Human immunodeficiency virus type 1 reverse transcriptase (Human immunodeficiency virus 1, UniProt Q72547, L100I); assay: Inhibition of HIV1 reverse transcriptase L100I mutant by RNA-dependent DNA polymerase activity assay
[4] = target: Human immunodeficiency virus type 1 reverse transcriptase (Human immunodeficiency virus 1, UniProt Q72547, Y181I); assay: Inhibition of HIV1 reverse transcriptase Y181I mutant by RNA-dependent DNA polymerase activity assay
[5] = target: Human immunodeficiency virus type 1 reverse transcriptase (Human immunodeficiency virus 1, UniProt Q72547, K103N); assay: Inhibition of HIV1 reverse transcriptase K103N mutant by RNA-dependent DNA polymerase activity assay
[6] = Cytotoxicity in human MT4 cells assessed as reduction in cell viability; format: cell-based
[7] = target: Human immunodeficiency virus type 1 reverse transcriptase (Human immunodeficiency virus 1, UniProt Q72547); assay: Inhibition of RNA-dependent DNA polymerase activity of HIV1 reverse transcriptase using poly(rA)/pligo(dT) template

Row | SMILES | selectivity ratio [1] | EC50 [2] [nM] | IC50 [3] [nM] | IC50 [4] [nM] | IC50 [5] [nM] | CC50 [6] [nM] | IC50 [7] [nM]
1 | Cc1cc(C)cc(S(=O)(=O)n2c(=O)[nH]c3ccc(Cl)cc32)c1 | 17800 | 2.2 | 9 | > 40000 | 400 |  | 
2 | Cc1cccc(S(=O)(=O)n2c(=O)[nH]c3ccc(Cl)cc32)c1 | > 20500 | 15.1 | 70 | > 40000 | 10000 | > 308000 | 21
3 | Cc1ccc(S(=O)(=O)n2c(=O)[nH]c3ccc(Cl)cc32)cc1 | 2900 | 46 |  |  |  | 134000 | 149
4 | O=c1[nH]c2ccc(Cl)cc2n1S(=O)(=O)c1cccc(OC(F)(F)F)c1 | > 35 | 3660 |  |  |  | > 128000 | 305
5 | Cc1cc(C)cc(S(=O)(=O)n2c(=O)[nH]c3ccc(Cl)nc32)c1 | > 10500 | 26 | 70 | 27000 | 2800 | > 272000 | 20
6 | Cc1ccc(S(=O)(=O)n2c(=O)[nH]c3ccc(Cl)cc32)c(C)c1 | 327 | 120 |  |  |  | 39300 | 630
7 | Cc1ccc(C)c(S(=O)(=O)n2c(=O)[nH]c3ccc(Cl)cc32)c1 | > 37100 | 9.7 | 380 | > 40000 | > 40000 | > 371000 | 49
8 | Cc1ccc(S(=O)(=O)n2c(=O)[nH]c3ccc(Cl)cc32)cc1C | > 61900 | 6 | 30 | > 40000 | 2610 | > 371000 | 4
9 | COc1cccc(S(=O)(=O)n2c(=O)[nH]c3ccc(Cl)cc32)c1 | > 10500 | 35 | 330 | > 40000 | 10900 | > 369000 | 52
10 | Cc1cc(C)c(C)c(S(=O)(=O)n2c(=O)[nH]c3ccc(Cl)cc32)c1C | > 5410 | 63 | 180 | > 40000 | > 40000 | ≥ 343000 | 40
11 | O=c1[nH]c2ccc(Cl)cc2n1S(=O)(=O)c1cc(C(F)(F)F)cc(C(F)(F)F)c1 | 104 | 310 |  |  |  | 32300 | 310
12 | Cc1ccccc1S(=O)(=O)n1c(=O)[nH]c2ccc(Cl)cc21 | > 201 | 1920 |  |  |  | > 387000 | 269
13 | Cc1c(C)c(C)c(S(=O)(=O)n2c(=O)[nH]c3ccc(Cl)cc32)c(C)c1C | 1830 | 129 | 80 | > 40000 | 6700 | 236000 | 47
14 | Cc1cc(C)c(S(=O)(=O)n2c(=O)[nH]c3ccc(Cl)cc32)c(C)c1 | > 355 | 1000 | 10 | > 40000 | > 40000 | > 356000 | 1.2
15 | O=c1[nH]c2ccc(Cl)cc2n1S(=O)(=O)c1cccc(C(F)(F)F)c1 | > 664 | 500 |  |  |  | > 332000 | 1720
16 | O=C1Nc2ccc(Cl)cc2[C@@](C#CC2CC2)(C(F)(F)F)O1 [EFAVIRENZ] |  |  |  |  |  | > 6000 | 
17 | Cc1ccnc2c1NC(=O)c1cccnc1N2C1CC1 [NEVIRAPINE] |  |  |  |  |  | > 15000 | 
